The source made the active and inactive calls. The rule behind the calls is not given here.
How the values were obtained:
L1210 = test: Compound tested for inhibition of growth of L1210 cells in culture at 10e-4 M; NI = no inhibition; format: functional, cell-based; conditions: Mus musculus
Procedure, shortened: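 Murine L1210 leukemia cells were harvested in log phase and resuspended in RPMI 1640 with 10% fetal bovine serum at a starting density of 17.5×10^4 cells/mL. Analogue stock was 5×10⁻³ M in phosphate-buffered saline, pH 7.4, filter-sterilized, then serially diluted in medium. Final concentrations were 10⁻⁴ to 10⁻⁸ M. Cultures grew 72 h at 37 °C and were counted every 24 h by Coulter counter against untreated controls.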

[1] = Compound was tested for apparent dissociation constant at pH 14; format: ADME
Procedure, shortened: (§1)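 pKa values were determined potentiometrically on 0.001 M solutions with a pH meter. For one analogue the values came from least-squares analysis with activity corrections. Measurement temperature was recorded with each value, and standard deviations were reported.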

[2] = Compound was tested for apparent dissociation constant at pH 9; format: ADME; procedure, shortened: as §1
[3] = Compound was tested for apparent dissociation constant at pH 7; format: ADME; procedure, shortened: as §1
[4] = Compound was tested for apparent dissociation constant at pH 10; format: ADME; procedure, shortened: as §1
[5] = Compound was tested for apparent dissociation constant at pH 13; format: ADME; procedure, shortened: as §1

In the case of `NC1=NS(=O)(=O)c2nc[nH]c2N1`, the inhibition (L1210) is reported as “inactive”, the pKa [1] is reported as 11.6 and the pKa [2] is reported as 6.84.
In the case of `NS(=O)(=O)c1[nH]cnc1NC=O`, the inhibition (L1210) is reported as “inactive” and the pKa [3] is reported as 8.7.
For `Nc1[nH]cnc1S(N)(=O)=O`, the inhibition (L1210) was “inactive” and the pKa [3] was 9.43.
For `O=C1Nc2[nH]cnc2S(=O)(=O)N1`, the inhibition (L1210) was “inactive”, the pKa [4] was 8.99 and the pKa [5] was 11. The pKa [3] was 2.55.

Reference: ChEMBL document CHEMBL1121441, “Synthesis and properties of the sulfonyl analogues of 4(5)-aminoimidazole-5(4)-carboxamide, 4(5)-(formylamino)imidazole-5(4)-carboxamide, guanine, and xanthine” (J Med Chem, 1980)
